Experimental data taken from ChEMBL document CHEMBL1275595, “Antimicrobial activity of a halocidin-derived peptide resistant to attacks by proteases” (2010).
Values after ≈ are worked out from the molar mass of the structure shown. Active and inactive are the calls of the source. The calls are words filed in the database; no cut-off is given here. Bridge positions count the residues as written; N and C are the ends. Peptide text beside a SMILES is read from it. I, II: the chains in the order shown.

Legend:
Staphylococcus aureus [1] = assay: Antimicrobial activity against methicillin-resistant Staphylococcus aureus CCARM 3696 by radial diffusion assay incubated with trypsin; type: functional, organism-based
Salmonella enterica = assay: Antimicrobial activity against Salmonella enterica KCTC 2930 after 18 hrs by broth dilution method; type: functional; details: KCTC 2930, 18 h
How it was run: (§1)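 Broth microdilution following CLSI recommendations. Bacteria were grown overnight to stationary phase in Mueller-Hinton broth, then diluted in fresh MHB to 2 × 10^5 CFU/ml. Peptide or antibiotic stocks of 640 μg/ml in 0.01% acetic acid were serially 2-fold diluted to 10 μg/ml, and each was added to the bacterial suspension at 11 μl per 100 μl. Plates were incubated 18 h at 37°C. MIC was taken as the lowest concentration giving no visible turbidity, in triplicate.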

Klebsiella oxytoca = assay: Antimicrobial activity against Klebsiella oxytoca KCTC 1686 after 18 hrs by broth dilution method; type: functional; details: KCTC 1686, 18 h; how it was run: as §1
Bacillus subtilis = assay: Antimicrobial activity against Bacillus subtilis KCTC 2213 after 18 hrs by broth dilution method; type: functional; details: KCTC 2213, 18 h; how it was run: as §1
Escherichia coli = assay: Antimicrobial activity against Escherichia coli KCTC 1039 after 18 hrs by broth dilution method; type: functional; details: KCTC 1039, 18 h; how it was run: as §1
Listeria monocytogenes = assay: Antimicrobial activity against Listeria monocytogenes KCTC 19111 after 18 hrs by broth dilution method; type: functional; details: KCTC 19111, 18 h; how it was run: as §1
Staphylococcus aureus [2] = assay: Antimicrobial activity against methicillin-resistant Staphylococcus aureus CCARM 3696 after 18 hrs by broth dilution method; type: functional; details: CCARM 3696, 18 h
How it was run: (§2)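 Broth dilution per CLSI. Bacteria were grown overnight to stationary phase in Mueller-Hinton broth and diluted in fresh MHB to 2 × 10^5 CFU/ml. Stocks at 640 μg/ml in 0.01% acetic acid were 2-fold serially diluted to 10 μg/ml, and 11 μl was added to 100 μl of bacteria. After 18 h at 37°C, MIC was the lowest concentration with no visible turbidity. Run in triplicate.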

Pseudomonas aeruginosa = assay: Antimicrobial activity against multidrug-resistant Pseudomonas aeruginosa CCARM 2161 after 18 hrs by broth dilution method; type: functional; details: CCARM 2161, 18 h; how it was run: as §2
Micrococcus luteus = assay: Antimicrobial activity against Micrococcus luteus KCTC 9341 after 18 hrs by broth dilution method; type: functional; details: KCTC 9341, 18 h; how it was run: as §1
Enterococcus faecium = assay: Antimicrobial activity against vancomycin-resistant Enterococcus faecium CCARM 5028 after 18 hrs by broth dilution method; type: functional; details: CCARM 5028, 18 h; how it was run: as §2
Citrobacter freundii = assay: Antimicrobial activity against Citrobacter freundii KCTC 2359 after 18 hrs by broth dilution method; type: functional; details: KCTC 2359, 18 h; how it was run: as §1

Structure (SMILES) | Activity (Staphylococcus aureus [1]) | MIC (Salmonella enterica) [mg/L] | MIC (Klebsiella oxytoca) [mg/L] | MIC (Bacillus subtilis) [mg/L] | MIC (Escherichia coli) [mg/L] | MIC (Listeria monocytogenes) [mg/L] | MIC (Staphylococcus aureus [2]) [mg/L] | MIC (Pseudomonas aeruginosa) [mg/L] | MIC (Micrococcus luteus) [mg/L] | MIC (Enterococcus faecium) [mg/L] | MIC (Citrobacter freundii) [mg/L]
CC(C)C[C@H](NC(=O)CNC(=O)[C@H](Cc1cnc[nH]1)NC(=O)[C@H](Cc1cnc[nH]1)NC(=O)[C@H](CC(C)C)NC(=O)[C@H](CC(C)C)NC(=O)[C@H](C)NC(=O)[C@H](CC(N)=O)NC(=O)[C@H](CC(C)C)NC(=O)[C@H](Cc1c[nH]c2ccccc12)NC(=O)[C@@H](N)CCCCN)C(=O)N[C@@H](CC(N)=O)C(=O)N[C@@H](CSSC[C@H](NC(=O)[C@H](CC(N)=O)NC(=O)[C@H](CC(C)C)NC(=O)CNC(=O)[C@H](Cc1cnc[nH]1)NC(=O)[C@H](Cc1cnc[nH]1)NC(=O)[C@H](CC(C)C)NC(=O)[C@H](CC(C)C)NC(=O)[C@H](C)NC(=O)[C@H](CC(N)=O)NC(=O)[C@H](CC(C)C)NC(=O)[C@H](Cc1c[nH]c2ccccc12)NC(=O)[C@@H](N)CCCCN)C(=O)N[C@@H](C)C(=O)N[C@@H](CCCCN)C(=O)O)C(=O)N[C@@H](C)C(=O)N[C@@H](CCCCN)C(=O)O (I: H-KWLNALLHHGLNCAK-OH / II: H-KWLNALLHHGLNCAK-OH; disulfide I:13-II:13) | Active |  |  |  |  |  |  |  |  |  | 
CC(C)C[C@H](NC(=O)CNC(=O)[C@H](Cc1cnc[nH]1)NC(=O)[C@H](Cc1cnc[nH]1)NC(=O)[C@H](CC(C)C)NC(=O)[C@H](CC(C)C)NC(=O)[C@H](C)N)C(=O)N[C@@H](CC(N)=O)C(=O)N[C@@H](CSSC[C@H](NC(=O)[C@H](CC(N)=O)NC(=O)[C@H](CC(C)C)NC(=O)CNC(=O)[C@H](Cc1cnc[nH]1)NC(=O)[C@H](Cc1cnc[nH]1)NC(=O)[C@H](CC(C)C)NC(=O)[C@H](CC(C)C)NC(=O)[C@H](C)NC(=O)[C@H](CC(N)=O)NC(=O)[C@H](CC(C)C)NC(=O)[C@H](Cc1c[nH]c2ccccc12)NC(=O)[C@@H](N)CCCCN)C(=O)N[C@@H](C)C(=O)N[C@@H](CCCCN)C(=O)NCC(=O)N[C@H](C(=O)N[C@@H](CC(C)C)C(=O)N[C@@H](C)C(N)=O)C(C)C)C(=O)N[C@@H](C)C(=O)N[C@@H](CCCCN)C(=O)NCC(=O)N[C@H](C(=O)N[C@@H](CC(C)C)C(=O)N[C@@H](C)C(N)=O)C(C)C (I: H-KWLNALLHHGLNCAKGVLA-NH2 / II: H-ALLHHGLNCAKGVLA-NH2; disulfide I:13-II:9) |  | 4 (≈ 1.12 µM) | 4 (≈ 1.12 µM) | 4 (≈ 1.12 µM) | 4 (≈ 1.12 µM) | 4 (≈ 1.12 µM) | 8 (≈ 2.24 µM) | 8 (≈ 2.24 µM) | 8 (≈ 2.24 µM) | 4 (≈ 1.12 µM) | 8 (≈ 2.24 µM)
C[C@H]1[C@H](NC(=O)/C(=N\OC(C)(C)C(=O)O)c2csc(N)n2)C(=O)N1S(=O)(=O)O [AZTREONAM] |  | > 64 | < 1 | > 64 | < 1 | < 1 | > 64 | 8 (≈ 18.4 µM) | > 64 | > 64 | 4 (≈ 9.19 µM)
CC(C)(O/N=C(\C(=O)N[C@@H]1C(=O)N2C(C(=O)[O-])=C(C[n+]3ccccc3)CS[C@H]12)c1csc(N)n1)C(=O)O [CEFTAZIDIME] |  | > 64 | < 1 | 4 (≈ 7.32 µM) | < 1 | < 1 | > 64 | 4 (≈ 7.32 µM) | > 64 | > 64 | 8 (≈ 14.6 µM)
CO/N=C(\C(=O)N[C@@H]1C(=O)N2C(C(=O)O)=C(CSc3nc(=O)c(O)nn3C)CS[C@H]12)c1csc(N)n1 [CEFTRIAXONE] |  | 4 (≈ 7.21 µM) | < 1 | < 1 | < 1 | < 1 | > 64 | > 64 | 16 (≈ 28.9 µM) | > 64 | 2 (≈ 3.61 µM)
